# Assays:
# [1] = system: A2780/Adr (drug resistant); experiment: Fluorometric microculture cytotoxicity assay; type: cell-based, human; conditions: for IC50 ratio (resistant vs sensitive cells): A2780/Adr vs A2780; for IC50: 72 h, A2780/Adr (drug resistant) ovarian carcinoma
# Outline: (§1)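 FMCA with cells seeded into plates pre-loaded with compound and stored at −20°C or −80°C. Seeding was 1,000–2,500 (384-well) or 5,000–10,000 (96-well) cells/well. Culture media: RPMI 1640 for CCRF-CEM, A2780, A2780/Adr, BXPC-3, U-937 and RPMI 8226; McCoy's for HT29 and HCT116. After 72 h, plates were washed and given fluorescein diacetate buffer for 45 min, then fluorescence was read. Survival index = (treated − blank)/(control − blank); IC50 taken from curves.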
# A2780 xenograft = experiment: Human OC cell xenograft study; type: in vivo, NMRI nu/nu female nude mice
# HCT8 cells = experiment: Live cell microscopy; type: cell-based, human; conditions: HCT8, 50 nM, 30 cells
# Outline: (§2)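 HCT116, HCT8 and MCF10A cells were given 50 nM test compound or a reference tubulin agent and imaged on an IncuCyte immediately and for 3 days, at 1 h intervals, in three replicates. Growth curves used mean confluence from six images per time point. Mitotic duration and mitotic fate were scored from time-lapse films: 10 cells per well, 30 cells per condition.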
# [2] = system: developing blood vessels of chick embryo; experiment: Ex ovo chicken embryo chorioallantoic membrane; type: in vivo; conditions: for effect on blood vessel growth and integrity: 10 nM, vs DMSO vehicle; for growth of the blood vessels (change in relative surface area) / vascular integrity (discontinuity of the vessels): 50 nM, 24 and 48 h posttreatment, vs controls
# Outline: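 Fertilized eggs incubated at 37.5°C and 60% humidity, then opened into 10 cm dishes on day 4. Two days later a 5 mm filter paper carrying test compound (10, 50, 200 nM), reference vascular disrupting agent or DMSO was laid on the CAM between two main vessels. Eggs were incubated 2 more days and photographed at 0, 24 and 48 h. Read-outs: relative surface area of vessels touching the paper, and disruption index (intact segments >10 mm).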
# HCT116 cells = experiment: Live cell microscopy; type: cell-based, human; conditions: HCT116, 50 nM, 30 cells
# Outline: as §2
# [3] = system: HCT116, HCT8 and MCF10A cells; type: cell-based, human
# Outline: as §2
# OvCar-8 cells = experiment: Time-lapse mitotic index and cell death index in OC cell lines; type: cell-based, human; conditions: OvCar-8, 12.5 nM
# Outline: (§3)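 Ovarian OvCar-8, OvCar-4 and CaOv-3 cells were time-lapse filmed for 3 days, starting immediately after adding 12.5 nM test compound, 12.5 nM paclitaxel or vehicle alone. Mitotic index and cell death index were scored from the films at 12, 24, 48 and 72 h.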
# [4] = system: panel of eight cancer cell lines; experiment: FMCA, range over the panel of cancer cell lines; type: cell-based, human; conditions: read-out: IC50, range over cell lines
# Outline: as §1
# [5] = system: cocultures of endothelial colony forming cells (ECFCs) and adipocyte derived stem cells (ADSCs); experiment: Vascular tube formation assay, disruption of established cords; type: cell-based, human
# Outline: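 Cocultures of GFP-labelled endothelial colony forming cells and adipocyte-derived stem cells were stimulated with VEGF (20 ng/mL) to form cords. Compounds were added to the established cords at 96 h. Images were taken every 6 h and scored for relative cord length and branch points. pIC50 came from a four-parameter logistic fit of area-under-curve data between 96 and 186 h.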
# [6] = system: cocultures of endothelial colony forming cells (ECFCs) and adipocyte derived stem cells (ADSCs); experiment: Vascular tube formation assay, neoangiogenic; type: cell-based, human; conditions: 4.6 nM–10 µM, VEGF 20 ng/mL coapplied on day 0
# Outline: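 Cocultures of GFP-labelled endothelial colony forming cells and adipocyte-derived stem cells (StemKit). Compounds were co-applied with VEGF (20 ng/mL) on day 0 to follow cord formation. Fluorescent and phase-contrast images (10×) were taken every 6 h for up to 8 days. Cord length (mm/mm2) and branch points were analysed from 3–6 separate samples per condition.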
# bovine tubulin protein = experiment: In vitro tubulin polymerization assay; type: biochemical; conditions: cell-free, 60 min
# Outline: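 Commercial kit using bovine tubulin, cell-free. The test compound was tested at 1.0–10 µM. Vincristine and paclitaxel at 3.0 µM served as inhibition and stabilization controls. Compounds were dissolved in DMSO and diluted in sterile water to at most 0.1% DMSO, which was the solvent control. Polymerization was followed by a fluorescent reporter incorporated into microtubules and read continuously at 360/450 nm for 60 min.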
# OvCar-4 cells = experiment: Time-lapse mitotic index and cell death index in OC cell lines; type: cell-based, human
# [7] = Plasma levels in the maximal tolerated dose study; type: in vivo, NMRI nu/nu female mice
# Outline: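 In the maximal tolerated dose study, female NMRI nu/nu mice received test compound PO at 10, 20 or 40 mg/kg. Plasma concentrations were measured 1 and 4 h after dosing.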
# CaOv-3 cells = experiment: Time-lapse mitotic index and cell death index in OC cell lines; type: cell-based, human; conditions: CaOv-3, 12.5 nM
# Outline: as §3
# Caco-2 cell monolayers = experiment: Caco-2 permeability assay; type: in vitro ADME, human
# Outline: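 Caco-2 monolayers grown to confluence on collagen-coated polycarbonate transwell membranes. Buffer was HBSS with 10 mM HEPES and 15 mM glucose, pH 7.4; the receiver side also held 1% BSA. 5 μM test compound was dosed apically (A-to-B) or basolaterally (B-to-A) at 37°C, 5% CO2. Donor and receiver were sampled at 120 min, in duplicate. Co-applied Lucifer yellow checked integrity. High permeability: Papp A-to-B ≥1.0×10−6 cm/s.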
# MCF10A cells = experiment: Live cell microscopy; type: cell-based, human; conditions: 50 nM, 30 cells
# Outline: as §2
compound,measurement,setting,value
"CCC[C@H](Nc1nc(-c2ccc(NC(=O)NCC)c(OC)c2)ncc1C)c1cccnc1 [CYT997, lexibulin]",IC50 ratio (resistant vs sensitive cells),[1],3.35
same,IC50,"[1]; Homo sapiens, A2780 ADR",183 nM
COc1ccc2[nH]cc(CCNc3nccc(Nc4cccc5c4ccn5C)n3)c2c1 [NOV202],effect on tumor volume,"A2780 xenograft; PO 40 mg/kg, 5 days on/2 days off, comparable to paclitaxel 24 mg/kg IV",clear antitumor effect
same,tolerability by body weight measurements,"A2780 xenograft; PO 10, 20, 40 mg/kg during the treatment",well tolerated
same,average duration of mitosis,HCT8 cells,11.8 ± 3.1 h
same,effect on blood vessel growth and integrity,[2],ineffective
same,growth of the blood vessels (change in relative surface area),[2],significantly suppressed
same,vascular integrity (discontinuity of the vessels),[2],significantly suppressed
same,average duration of mitosis,HCT116 cells,26.2 ± 7.1 h
same,cell population growth (cell confluency),"[3]; 50 nM, filmed for 3 days",strong growth suppression
same,effect on interphase and mitotic microtubule networks,"[3]; 15–50 nM, data not shown",markedly disrupted or completely wiped out
same,mitotic index (MI),OvCar-8 cells; 12 h,27.0%±4.0%
same,cell death index (CDI),OvCar-8 cells; 24 h,29.0%±9.0%
same,cell death index (CDI),OvCar-8 cells; 48 h,31.0%±10.5%
same,cell death index (CDI),OvCar-8 cells; 72 h,30.0%±2.3%
same,IC50,[4],2.3 to 12 nM
same,"pIC50, disruption of VEGF stimulated established cords","[5]; four-parameter logistic fit of AUC between 96 and 186 h, VEGF 20 ng/mL",8.3
same,VEGF-induced cord (tube) formation,[6],completely inhibit tube formation
same,effect on tubulin polymerization,bovine tubulin protein; 1.0 µM,"slowed down the rate of the polymerization, but could not suppress it"
same,effect on tubulin polymerization,bovine tubulin protein; 3.0 µM,suppress tubulin heterodimer polymerization
same,effect on tubulin polymerization,bovine tubulin protein; 10 µM,block the polymerization almost completely
same,mitotic index (MI),"OvCar-4 cells; OvCar-4, 12.5 nM, 12 h",24.0%±9.5%
same,cell death index (CDI),"OvCar-4 cells; OvCar-4, 12.5 nM, 24 h",13.7%±1.5%
same,cell death index (CDI),"OvCar-4 cells; OvCar-4, 12.5 nM, 48 h",16.3%±2.1%
same,cell death index (CDI),"OvCar-4 cells; OvCar-4, 12.5 nM, 72 h",12.0%±1.0%
same,cell death index (CDI),"OvCar-4 cells; OvCar-4, 50 nM, 24 h",28.7%±6.8%
same,cell death index (CDI),"OvCar-4 cells; OvCar-4, 50 nM, 48 h",48.3%±10.7%
same,cell death index (CDI),"OvCar-4 cells; OvCar-4, 50 nM, 72 h",59.3%±13.2%
same,plasma concentration,"[7]; PO 10 mg/kg, 1 h post-dosing",21 nM
same,plasma concentration,"[7]; PO 10 mg/kg, 4 h post-dosing",17 nM
same,plasma concentration,"[7]; PO 20 mg/kg, 1 h post-dosing",54 nM
same,plasma concentration,"[7]; PO 20 mg/kg, 4 h post-dosing",29 nM
same,plasma concentration,"[7]; PO 40 mg/kg, 1 h post-dosing",309 nM
same,plasma concentration,"[7]; PO 40 mg/kg, 4 h post-dosing",76 nM
same,mitotic index (MI),CaOv-3 cells; 12 h,12.7%±2.5%
same,cell death index (CDI),CaOv-3 cells; 24 h,46.0%±1.7%
same,cell death index (CDI),CaOv-3 cells; 48 h,68.7%±4.2%
same,cell death index (CDI),CaOv-3 cells; 72 h,77.0%±4.6%
same,IC50,[1],2.3 nM
same,IC50 ratio (resistant vs sensitive cells),[1],0.96
same,Efflux ratio,Caco-2 cell monolayers; bi-directional Caco-2,1.0
same,Efflux substrate,Caco-2 cell monolayers; significant efflux: efflux ratio >3.0 and Papp B-to-A ≥1.0×10^−6 cm/s,no significant efflux
same,average duration of mitosis,MCF10A cells,16.4 ± 5.2 h
"CC(=O)O[C@H]1C(=O)[C@@]2(C)[C@H]([C@H](OC(=O)c3ccccc3)[C@]3(O)C[C@H](OC(=O)[C@H](O)[C@@H](NC(=O)c4ccccc4)c4ccccc4)C(C)=C1C3(C)C)[C@]1(OC(C)=O)CO[C@@H]1C[C@@H]2O [PTX, paclitaxel]",effect on tubulin polymerization,bovine tubulin protein; 3.0 µM,effective stabilizer of tubulin polymerization
same,IC50 ratio (resistant vs sensitive cells),[1],"3,115"
same,IC50,"[1]; Homo sapiens, A2780 ADR",810 nM
"CC[C@]1(O)C[C@H]2CN(CCc3c([nH]c4ccccc34)[C@@](C(=O)OC)(c3cc4c(cc3OC)N(C=O)[C@H]3[C@@](O)(C(=O)OC)[C@H](OC(C)=O)[C@]5(CC)C=CCN6CC[C@]43[C@@H]65)C2)C1 [VinC, vincristine]",effect on tubulin polymerization,bovine tubulin protein; 3.0 µM,suppress tubulin heterodimer polymerization
same,IC50 ratio (resistant vs sensitive cells),[1],955
same,IC50,"[1]; Homo sapiens, A2780 ADR",210 nM
"COc1ccc(/C=C\c2cc(OC)c(OC)c(OC)c2)cc1O [Combretastatin A4, reference compound]",effect on blood vessel growth and integrity,[2],ineffective
same,growth of the blood vessels (change in relative surface area),[2],significantly suppressed
same,vascular integrity (discontinuity of the vessels),[2],significantly suppressed
"Cc1ccc(C(=O)Nc2ccc(S(=O)(=O)O)c3cc(S(=O)(=O)O)cc(S(=O)(=O)O)c23)cc1NC(=O)c1cccc(NC(=O)Nc2cccc(C(=O)Nc3cc(C(=O)Nc4ccc(S(=O)(=O)O)c5cc(S(=O)(=O)O)cc(S(=O)(=O)O)c45)ccc3C)c2)c1 [suramin, reference compound]",effect on established cords,"[5]; 100 µM, added at t=96 h",complete regression of established cords

# From PMC5417661 (Drug Design, Development and Therapy, 2017)
